Assay results: ChEMBL document CHEMBL6092224, “The Discovery and Preclinical Profile of ALG-000184, a Prodrug of the Potent Hepatitis B Virus Capsid Assembly Modulator ALG-001075” (J Med Chem, 2024)
Activity calls are given as the source filed them. The rule behind the calls is not given here.

Legend:
[1] = molecular target: Organic anion transporter 1 (Homo sapiens); assay: Inhibition of OAT1 (unknown origin) transfected in HEK293 cells
[2] = Half life in C57BL/6J mouse at 5 mg/kg, po by LC-MS/MS analysis; type: ADME, organism-based; details: in vivo
Procedure, shortened: (§1)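 Single dose to fasted male C57BL6 mice, Sprague-Dawley rats, beagle dogs and cynomolgus monkeys, either IV at 1 mg/kg or PO as a solution at 5 mg/kg, in 80% PEG 400 in water. Plasma concentrations were measured by LC-MS/MS. PK parameters come from noncompartmental analysis using nominal doses and nominal sampling times.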

Cytochrome P450 3A4 = Cytochrome P450 3A4 (Homo sapiens, UniProt P08684); assay: Induction of CYP3A4 (unknown origin) in human hepatocytes upto 30 uM; type: ADME, cell-based, Hepatocyte
[3] = Cmax in Beagle dog at 5 mg/kg, po by LC-MS/MS analysis; type: ADME, organism-based, Canis lupus familiaris; details: in vivo
Procedure, shortened: as §1

Hepatitis B virus [4] = assay: Antiviral activity against AAV-Hepatitis B virus infected in C57BL/6 mouse assessed as reduction in baseline HBV DNA production at 15 to 50 mg/kg, po qd for 56 days followed by induction of compound washout period measured after 7 days; type: functional, organism-based; details: dose 15-50 mg/kg, time 63.0 day
[5] = AUC (infinity) in Beagle dog at 1 mg/kg, iv by LC-MS/MS analysis; type: ADME, organism-based, Canis lupus familiaris; details: in vivo
Procedure, shortened: as §1

[6] = molecular target: Solute carrier family 22 member 1 (Homo sapiens, UniProt O15245); assay: Inhibition of OCT1 (unknown origin) transfected in HEK293 cells; type: cell-based
Procedure, shortened: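 HEK-293 cells transfected with the uptake transporter; uptake of known probe substrates measured with test compound at eight concentrations (0.0229–50.0 μM or 0.0457–100 μM); inhibition at each concentration used to calculate IC50.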

[7] = Oral bioavailability in Cynomolgous monkey at 5 mg/kg by LC-MS/MS analysis; type: ADME, organism-based, Macaca fascicularis; details: cynomolgus monkey, in vivo
Procedure, shortened: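 Fasted male C57BL6 mice, Sprague–Dawley rats, beagle dogs, cynomolgus monkeys; single IV dose 1 mg/kg or PO solution 5 mg/kg in 80% PEG 400 in water; plasma concentrations measured, noncompartmental analysis with nominal doses and times; F from PO vs IV AUC.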

[8] = Volume of distribution at steady state in Cynomolgous monkey at 1 mg/kg, iv by LC-MS/MS analysis; type: ADME, organism-based, Macaca fascicularis; details: cynomolgus monkey, in vivo, read-out: Vdss
Procedure, shortened: (§2)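 Fasted males (C57BL6 mice, Sprague−Dawley rats, beagle dogs, cynomolgus monkeys) given a single IV dose of 1 mg/kg in 80% PEG 400 in water. Plasma concentrations measured by LC-MS/MS. Vss derived by noncompartmental analysis using nominal dose and nominal sampling times.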

[9] = AUC (infinity) in Beagle dog at 5 mg/kg, po by LC-MS/MS analysis; type: ADME, organism-based, Canis lupus familiaris; details: in vivo
Procedure, shortened: as §1

Mus musculus = assay: Effect on HBeAg level in C57BL/6 mouse infected with AAV-Hepatitis B virus at 15 mg/kg, po bid for 56 days followed by induction of compound washout period for 14 days; type: functional, organism-based; details: time 70.0 day
[10] = AUC (infinity) in Sprague-Dawley rat at 5 mg/kg, po by LC-MS/MS analysis; type: ADME, organism-based; details: in vivo
Procedure, shortened: as §1

[11] = Cmax in Sprague-Dawley rat at 5 mg/kg, po by LC-MS/MS analysis; type: ADME, organism-based; details: in vivo
Procedure, shortened: as §1

[12] = Effect on differentiation of human HPC cells upto 10 uM; type: toxicity, cell-based
[13] = Tmax in Cynomolgous monkey at 5 mg/kg, po by LC-MS/MS analysis; type: ADME, organism-based, Macaca fascicularis; details: cynomolgus monkey, in vivo
Procedure, shortened: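 Fasted males (C57BL6 mice, Sprague−Dawley rats, beagle dogs, cynomolgus monkeys) given a single oral solution dose of 5 mg/kg in 80% PEG 400 in water. Plasma sampled over time, analysed by LC-MS/MS. Noncompartmental analysis used nominal doses and nominal sampling times.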

Hepatitis B virus [14] = assay: Antiviral activity against HBV infected in human primary hepatocyte cells assessed as decrease in HBV RNA production pre-infected cells with virus followed by compound treatment for 3 days and subsequent replacement of medium with compound measured after 4 days by qPCR analysis; type: functional, organism-based
[15] = Toxicity in C57BL/6 mouse infected with AAV-Hepatitis B virus assessed as change in ALT level at 15 to 50 mg/kg, po qd for 56 days followed by induction of compound washout period for 14 days; type: organism-based; details: in vivo, 1680 h, dose 15-50 mg/kg, time 70 day
[16] = Clearance in Beagle dog at 1 mg/kg, iv by LC-MS/MS analysis; type: ADME, organism-based, Canis lupus familiaris; details: in vivo
Procedure, shortened: as §1

Hepatitis B virus [17] = assay: Antiviral activity against HBV infected in human HepG2.117 cells by qPCR analysis; type: functional, organism-based
Procedure, shortened: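 HepG2.117 cells (integrated genotype D HBV genome, Tet-off promoter; kept in 1 μg/mL doxycycline) were seeded at 20,000 cells/well and given serial compound dilutions (2% DMSO) for 3 days at 37 °C. Lysates were taken in 0.33% NP40. Intracellular HBV DNA was quantified by qPCR and EC50/EC90 derived. For serum shift, 40% human serum was present during incubation. Mean ± SEM, n=3 (serum) or 13.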

Bile salt export pump = Bile salt export pump (Homo sapiens, UniProt O95342); assay: Inhibition of BSEP (unknown origin) transfected in HEK293 cells; type: cell-based
[18] = Cytotoxicity against human HepG2.117 cells assessed as cell viability upto 50 uM; type: toxicity, cell-based; details: hepg2.117, 50 µM
[19] = AUC (infinity) in C57BL/6J mouse at 1 mg/kg, iv by LC-MS/MS analysis; type: ADME, organism-based; details: in vivo
Procedure, shortened: as §1

[20] = Volume of distribution at steady state in C57BL/6J mouse at 1 mg/kg, iv by LC-MS/MS analysis; type: ADME, organism-based; details: in vivo, read-out: Vdss
Procedure, shortened: as §2

[21] = Toxicity in C57BL/6 mouse infected with AAV-Hepatitis B virus assessed as change in body weight at 15 mg/kg, po bid for 56 days followed by induction of compound washout period for 14 days; type: organism-based; details: in vivo, 1680 h, time 70 day
[22] = Cmax in C57BL/6J mouse at 5 mg/kg, po by LC-MS/MS analysis; type: ADME, organism-based; details: in vivo
Procedure, shortened: as §1

[23] = Ratio of drug concentration in blood to plasma in human at 5 uM incubated for 60 mins; type: ADME, cell-free
Procedure, shortened: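 Compound at 5 μM in whole blood of each species, 37 ± 1 °C for 60 min; blood-to-plasma ratio and red blood cell partitioning determined.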

[24] = Plasma protein binding in rat at 2 uM incubated for 4 to 24 hrs by equilibrium dialysis method; type: ADME, cell-free; details: time 4-24 hrs, read-out: PPB (converted)
Procedure, shortened: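 Rapid equilibrium dialysis in mouse, rat, dog, monkey or human plasma for 4 or 24 h at 2 μM.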

[25] = Prodrug conversion in high fat diet-fed Beagle dog assessed as formation of N-(3-cyano-4-fluorophenyl)-4-(2-((3-ethynyloxetan-3-yl)amino)-2-oxoacetyl)-1,3,5-trimethyl-1H-pyrrole-2-carboxamide metabolite at 5 mg/kg, po measured for 96 hrs; type: ADME, organism-based, Canis lupus familiaris; details: in vivo

Chain of Bile salt export pump (O95342 whole entry): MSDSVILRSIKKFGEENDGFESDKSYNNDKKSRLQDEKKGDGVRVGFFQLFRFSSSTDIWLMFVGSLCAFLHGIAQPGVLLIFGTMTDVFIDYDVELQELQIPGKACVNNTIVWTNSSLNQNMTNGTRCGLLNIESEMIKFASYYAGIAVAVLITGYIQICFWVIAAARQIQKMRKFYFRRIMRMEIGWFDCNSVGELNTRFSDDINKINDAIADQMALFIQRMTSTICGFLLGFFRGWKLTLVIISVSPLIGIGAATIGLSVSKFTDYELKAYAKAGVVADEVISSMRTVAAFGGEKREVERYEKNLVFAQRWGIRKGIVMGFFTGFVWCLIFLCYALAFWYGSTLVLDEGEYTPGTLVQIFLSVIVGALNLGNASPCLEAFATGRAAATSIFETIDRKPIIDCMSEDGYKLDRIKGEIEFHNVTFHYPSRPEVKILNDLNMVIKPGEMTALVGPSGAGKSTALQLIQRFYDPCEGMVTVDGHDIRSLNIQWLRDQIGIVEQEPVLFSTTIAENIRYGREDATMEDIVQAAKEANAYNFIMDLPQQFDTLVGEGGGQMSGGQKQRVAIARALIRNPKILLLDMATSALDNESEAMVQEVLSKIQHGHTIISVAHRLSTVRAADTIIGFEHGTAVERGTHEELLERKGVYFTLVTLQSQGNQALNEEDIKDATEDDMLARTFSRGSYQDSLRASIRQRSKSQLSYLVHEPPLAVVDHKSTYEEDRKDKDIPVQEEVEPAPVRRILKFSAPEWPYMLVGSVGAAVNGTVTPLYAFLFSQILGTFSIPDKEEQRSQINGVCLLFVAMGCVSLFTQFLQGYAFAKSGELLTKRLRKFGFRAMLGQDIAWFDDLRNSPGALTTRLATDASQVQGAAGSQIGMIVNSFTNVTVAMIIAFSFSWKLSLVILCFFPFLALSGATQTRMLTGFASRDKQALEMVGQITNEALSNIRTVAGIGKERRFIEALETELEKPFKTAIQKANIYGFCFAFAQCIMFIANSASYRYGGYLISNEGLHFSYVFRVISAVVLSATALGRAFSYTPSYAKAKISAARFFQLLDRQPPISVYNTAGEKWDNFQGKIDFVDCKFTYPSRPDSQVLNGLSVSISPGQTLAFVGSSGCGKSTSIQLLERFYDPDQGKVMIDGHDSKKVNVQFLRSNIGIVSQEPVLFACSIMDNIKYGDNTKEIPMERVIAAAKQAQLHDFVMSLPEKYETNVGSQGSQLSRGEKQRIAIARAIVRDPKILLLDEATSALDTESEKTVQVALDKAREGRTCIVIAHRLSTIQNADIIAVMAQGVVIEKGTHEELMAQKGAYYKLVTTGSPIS
Chain of Solute carrier family 22 member 1 (O15245 whole entry): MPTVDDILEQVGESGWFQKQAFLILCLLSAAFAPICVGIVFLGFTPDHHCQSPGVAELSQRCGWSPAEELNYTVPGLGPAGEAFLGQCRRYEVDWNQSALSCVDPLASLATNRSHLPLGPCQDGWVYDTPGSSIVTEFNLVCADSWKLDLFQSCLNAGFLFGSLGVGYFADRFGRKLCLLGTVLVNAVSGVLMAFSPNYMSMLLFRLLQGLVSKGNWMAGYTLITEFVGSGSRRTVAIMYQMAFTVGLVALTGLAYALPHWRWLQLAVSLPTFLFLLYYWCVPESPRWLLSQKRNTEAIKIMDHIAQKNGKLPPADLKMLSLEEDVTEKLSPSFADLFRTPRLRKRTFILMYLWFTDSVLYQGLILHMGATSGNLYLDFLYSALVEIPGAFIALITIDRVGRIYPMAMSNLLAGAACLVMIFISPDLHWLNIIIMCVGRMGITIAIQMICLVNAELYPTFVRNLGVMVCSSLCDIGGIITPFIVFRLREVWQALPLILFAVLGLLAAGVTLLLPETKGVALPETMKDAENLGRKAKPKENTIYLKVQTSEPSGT
Chain of Cytochrome P450 3A4 (P08684 whole entry): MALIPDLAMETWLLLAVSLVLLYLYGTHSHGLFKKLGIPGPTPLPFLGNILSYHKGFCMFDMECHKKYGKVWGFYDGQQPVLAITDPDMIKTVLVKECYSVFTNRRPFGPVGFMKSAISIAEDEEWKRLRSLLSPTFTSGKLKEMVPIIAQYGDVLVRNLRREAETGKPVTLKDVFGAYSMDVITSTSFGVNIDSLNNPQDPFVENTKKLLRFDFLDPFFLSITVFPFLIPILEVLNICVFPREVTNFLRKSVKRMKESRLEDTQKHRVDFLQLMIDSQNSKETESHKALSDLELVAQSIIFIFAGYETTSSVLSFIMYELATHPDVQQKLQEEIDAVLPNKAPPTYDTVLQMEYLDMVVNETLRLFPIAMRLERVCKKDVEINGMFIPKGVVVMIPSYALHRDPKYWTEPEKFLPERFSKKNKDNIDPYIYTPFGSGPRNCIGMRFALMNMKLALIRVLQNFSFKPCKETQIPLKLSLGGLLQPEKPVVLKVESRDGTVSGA

## C#CC1(NC(=O)C(=O)c2c(C)c(C(=O)Nc3ccc(F)c(C#N)c3)n(C)c2C)COC1
[1]
  IC50: > 11800 nM
[2]
  half-life: 1.55 h
Cytochrome P450 3A4
  Activity: Not_active
[3]
  Cmax: 1900 ng/mL
Hepatitis B virus [4]
  Activity: inactive
[5]
  AUC(0-inf): 8520 ng·h/mL
[6]
  IC50: > 11800 nM
[7]
  bioavailability: 19.6%
[8]
  Vd: 0.89 L/kg
[9]
  AUC(0-inf): 24500 ng·h/mL
Mus musculus
  Activity: inactive
[10]
  AUC(0-inf): 8720 ng·h/mL
[11]
  Cmax: 1830 ng/mL
[12]
  Activity: Non-toxic
[13]
  Tmax: 1.17 h
Hepatitis B virus [14]
  EC50: 54.7 nM
[15]
  Activity: Non-toxic
[16]
  clearance: 1.97 mL/min/kg
Hepatitis B virus [17]
  EC50: 0.63 nM
Bile salt export pump
  IC50: > 11800 nM
[18]
  Activity: Non-toxic
[19]
  AUC(0-inf): 1390 ng·h/mL
[20]
  Vd: 1 L/kg
[21]
  Activity: Non-toxic
[22]
  Cmax: 2290 ng/mL
[23]
  blood plasma ratio at 1 h, 5 µM: 0.73

## C#CC1(N(COP(=O)([O-])[O-])C(=O)C(=O)c2c(C)c(C(=O)Nc3ccc(F)c(C#N)c3)n(C)c2C)COC1.[Na+].[Na+]
[24]
  fraction unbound at 2 µM: 0.025
[25]
  Drug metabolism: metabolite_detected
